# Experimental data reported in ChEMBL document CHEMBL1130115 (J Med Chem, 1997).
# What was measured:
# [1] = biological target: Adenosine receptor A2a (Rattus norvegicus) (UniProt P30543); experiment: Displacement of specific [3H]-CGS- 21680 binding at adenosine A2A receptor in rat striatal membranes.; assay type: cell membranes; design: concentration or dose not given beside the values; settings: Membrane; concentration not given here
# Adenosine receptor A3 = biological target: T1, Adenosine receptor A3 (Homo sapiens, UniProt P0DMS8); experiment: Displacement of specific [125I]AB-MECA binding at human adenosine A3 receptor.
# T1 sequence (P0DMS8 whole entry): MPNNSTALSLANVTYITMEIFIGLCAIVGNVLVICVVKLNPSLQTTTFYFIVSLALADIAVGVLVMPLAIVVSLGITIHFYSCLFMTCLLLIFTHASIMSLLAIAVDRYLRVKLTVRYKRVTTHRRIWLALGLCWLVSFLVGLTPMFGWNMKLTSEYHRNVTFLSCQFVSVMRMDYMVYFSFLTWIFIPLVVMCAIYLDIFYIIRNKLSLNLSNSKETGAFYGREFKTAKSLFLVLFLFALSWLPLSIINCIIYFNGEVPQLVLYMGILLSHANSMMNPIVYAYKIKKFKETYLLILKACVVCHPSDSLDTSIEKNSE
# [2] = biological target: T2, Adenosine receptor A1 (Rattus norvegicus) (UniProt P25099); experiment: Displacement of specific [3H](R)-PIA binding at Adenosine A1 receptor from rat brain membranes; assay type: cell membranes; design: concentration or dose not given beside the values; settings: Membrane; concentration not given here
# T2 sequence (whole entry): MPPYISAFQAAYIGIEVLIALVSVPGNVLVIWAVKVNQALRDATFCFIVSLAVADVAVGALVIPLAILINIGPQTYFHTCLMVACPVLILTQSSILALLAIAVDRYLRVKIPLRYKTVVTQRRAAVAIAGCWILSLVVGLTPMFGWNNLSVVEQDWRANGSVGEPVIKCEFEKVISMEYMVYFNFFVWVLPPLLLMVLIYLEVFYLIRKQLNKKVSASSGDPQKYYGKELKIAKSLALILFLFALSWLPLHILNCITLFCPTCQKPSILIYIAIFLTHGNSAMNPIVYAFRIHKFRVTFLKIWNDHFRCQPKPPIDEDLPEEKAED
# [3] = biological target: Adenosine receptor A2a (Rattus norvegicus) (UniProt P30543); experiment: Displacement of specific [3H]-CGS- 21680 binding at Adenosine A2A receptor in rat striatal membranes at the concentration of 10e-4 M; assay type: cell membranes; settings: Membrane
# In short: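 [3H]CGS 21680 binding to rat striatal membranes, with adenosine deaminase (3 units/mL) during preparation, 30 min 30 °C preincubation and incubation. Reported as % of specific binding displaced at 10^-4 M.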
# Adenosine receptor A2a = Adenosine receptor A2a (Rattus norvegicus, UniProt P30543); experiment: Displacement of specific [3H]-CGS- 21680 binding at Adenosine A2A receptor in rat striatal membranes.; assay type: cell membranes, Membrane
# Adenosine receptor A2a, sequence (P30543 whole entry): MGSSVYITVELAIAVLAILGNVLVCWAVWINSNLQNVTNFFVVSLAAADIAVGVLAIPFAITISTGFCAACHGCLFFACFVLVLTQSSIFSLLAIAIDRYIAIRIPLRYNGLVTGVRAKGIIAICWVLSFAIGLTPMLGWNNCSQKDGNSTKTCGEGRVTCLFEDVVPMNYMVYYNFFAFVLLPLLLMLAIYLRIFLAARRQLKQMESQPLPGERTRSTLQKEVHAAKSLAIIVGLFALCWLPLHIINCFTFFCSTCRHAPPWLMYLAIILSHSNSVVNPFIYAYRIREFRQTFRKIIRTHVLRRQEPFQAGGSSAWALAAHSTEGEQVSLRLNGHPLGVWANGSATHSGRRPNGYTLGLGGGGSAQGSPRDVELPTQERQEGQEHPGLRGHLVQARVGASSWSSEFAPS
# [4] = biological target: T2, Adenosine receptor A1 (Rattus norvegicus); experiment: Displacement of specific [3H](R)-PIA binding at Adenosine A1 receptor from rat brain membranes at the concentration of 10e-4 M; assay type: cell membranes; settings: Membrane
# In short: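 [3H](R)-PIA binding to rat cerebral cortex membranes with adenosine deaminase (3 units/mL) present in preparation, 30 min 30 °C preincubation and incubation. Result given as % of specific binding displaced at 10^-4 M.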
# [5] = biological target: T3, Adenosine receptor A3 (Homo sapiens) (UniProt P0DMS8); experiment: Displacement of [125I]AB-MECA binding at human Adenosine A3 receptor at 10e-7 M
# T3 sequence (whole entry): T1 sequence (P0DMS8 whole entry)
# In short: (§1)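 Nonspecific binding defined with 100 µM (R)-PIA. Compounds dissolved in DMSO, ≤2% in assay. Stopped by rapid filtration over GF/B filters with three buffer rinses; result given as % specific binding displaced at the stated concentration.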
# Homo sapiens = species on record: Homo sapiens; experiment: Selectivity ratio measured as the Ki value of rat A1 receptor to that of hA3 receptor.
# Adenosine receptor A1 = biological target: T4, Adenosine receptor A1 (Rattus norvegicus, UniProt P25099); experiment: Displacement of specific [3H](R)-PIA binding at adenosine A1 receptor from rat brain membranes.; assay type: cell membranes, Membrane
# T4 sequence (P25099 whole entry): T2 sequence (whole entry)
# [6] = biological target: T3, Adenosine receptor A3 (Homo sapiens); experiment: Displacement of [125I]AB-MECA binding at human Adenosine A3 receptor at 10e-5 M; in short: as §1
# Adenosine receptor A2a (Rattus norvegicus), sequence (P30543 whole entry): as above
smiles,measurement,setting,value
CCNC(=O)C1=C(C)NC(c2ccccc2)=C(C(=O)OCC)C1C#Cc1ccccc1 (centres undefined),inhibition,[1],19%
COC(=O)C1=C2C=CN(C)C=C2c2nc(-c3ccccc3)nn2C1,Ki,Adenosine receptor A3,0.013 µM
CCOC(=O)C1=C(c2ccccc2)N=C(C)/C(=C(/O)OCC)C1C#Cc1cccc(C)c1 (centres undefined),inhibition,[2],41%
same,Displacement,[3],< 10%
CCO/C(O)=C1\C(C)=NC(c2ccccc2)=C(C(=O)OC(C)(C)C)C1C#Cc1ccccc1 (centres undefined),inhibition,[1],27%
CCOC(=O)C1=C(c2ccccc2)N=C(C)/C(=C(/O)OCC)C1c1ccncc1 (centres undefined),Ki,Adenosine receptor A2a,44.7 µM
CCOC(=O)C1=C(c2ccccc2)N=C(C)/C(=C(/O)OCC)C1c1ccco1 (centres undefined),inhibition,[1],45%
CCOC(=O)C1=C(C)N=C(C)/C(=C(/O)OCC)C1c1cccs1 (centres undefined),inhibition,[1],25%
CCOC(=O)C1=C(c2ccccc2)N=C(C)/C(=C(/O)OCC)C1C#Cc1ccc([N+](=O)[O-])cc1 (centres undefined),inhibition,[1],24%
CCOC(=O)C1=C(c2ccccc2)N=C2CCCC(O)=C2C1C#Cc1ccccc1 (centres undefined),inhibition,[1],22%
CCO/C(O)=C1\C(C)=NC(c2ccccc2)=C(C(=O)OCc2ccc(C(F)(F)F)cc2)C1C#Cc1ccccc1 (centres undefined),inhibition,[2],32%
same,inhibition,[1],15%
CCOC(=O)C1=C(C)N(COC)C(c2ccccc2)=C(C(=O)OCC[Si](C)(C)C)C1C#Cc1ccccc1 (centres undefined),Displacement,[4],< 10%
same,inhibition,[1],27%
CCO/C(O)=C1\C(C)=NC(c2ccccc2)=C(C(=O)OCc2ccc(C(=O)NCCN)cc2)C1C#Cc1ccccc1 (centres undefined),inhibition,[2],68%
same,inhibition,[1],39%
same,Displacement,[5],< 10%
CCOC(=O)C1=C(c2ccccc2)N=C(C)/C(=C(/O)OCc2ccccc2)C1C#Cc1ccccc1 (centres undefined),inhibition,[2],24%
same,Displacement,[3],< 10%
CCO/C(O)=C1\C(C)=NC(c2ccccc2)=C(C(=O)OCc2ccc([N+](=O)[O-])cc2)C1C#Cc1ccccc1 (centres undefined),inhibition,[2],29%
same,Displacement,[3],< 10%
CCO/C(O)=C1\C(C)=NC(c2ccccc2)=C(C(=O)OCCCc2ccccc2)C1C#Cc1ccccc1 (centres undefined),Displacement,[3],< 10%
same,Displacement,[4],< 10%
CCO/C(O)=C1\C(C)=NC(c2ccccc2)=C(C(=O)OCC(OC)c2ccccc2)C1C#Cc1ccccc1 (centres undefined),inhibition,[1],33%
CCOC(=O)C1=C(C)NC(C)=C(C(=O)OC)C1C#Cc1ccccc1 (centres undefined),Selectivity ratio,Homo sapiens,5.7
CCO/C(O)=C1\C(C)=NC(c2ccccc2)=C(C(=O)OCc2cccc(I)c2)C1C#Cc1ccccc1 (centres undefined),inhibition,[2],14%
same,inhibition,[1],19%
CCOCN1C(C)=C(C(=O)OCC)C(C#Cc2ccccc2)C(C(=O)OCC[Si](C)(C)C)=C1c1ccccc1 (centres undefined),inhibition,[2],13%
same,inhibition,[1],19%
CCOCN1C(C)=C(C(=O)OCC)C(C#Cc2ccccc2)C(C(=O)O)=C1c1ccccc1 (centres undefined),Ki,Adenosine receptor A3,> 100 µM
same,Ki,Adenosine receptor A1,19.1 µM
same,inhibition,[1],36%
CCOC(=O)C1=C(c2ccccc2)N=C(C)/C(=C(/O)OCC)C1c1ccccn1 (centres undefined),inhibition,[1],25%
CCOC(=O)C1=C(c2ccccc2)N=C(C)/C(=C(/O)OCC)C1/C=C/c1ccc(N)cc1 (centres undefined),inhibition,[1],26%
CCO/C(O)=C1\C(C)=NC(c2ccccc2)=C(C(=O)OCCc2ccccc2)C1C#Cc1ccccc1 (centres undefined),Displacement,[3],< 10%
same,Displacement,[4],< 10%
CCOC(=O)C1=C(c2ccccc2)N=C(C)/C(=C(/O)OCC)C1c1cc2ccccc2o1 (centres undefined),Displacement,[3],< 10%
CCOC(=O)C1=C(c2ccccc2)N=C(C)/C(=C(/O)OCC)C1C#Cc1ccccc1 (centres undefined),inhibition,[1],26%
CCOC(=O)C1=C(C(F)(F)F)N=C(C)/C(=C(/O)OCC)C1C#Cc1ccccc1 (centres undefined),inhibition,[1],25%
CCOC(=O)C1=C(c2ccccc2)NC(C)=C(C(C)=O)C1C#Cc1ccccc1 (centres undefined),inhibition,[1],17%
CCO/C(O)=C1\C(C)=NC(c2ccccc2)=C(C(=O)O)C1C#Cc1ccccc1 (centres undefined),Displacement,[6],< 10%
same,inhibition,[1],16%
CCO/C(O)=C1\C(C)=NC(c2ccccc2)=C(C(=O)OCC[Si](C)(C)C)C1C#Cc1ccccc1 (centres undefined),inhibition,[1],18%
CCO/C(O)=C1\C(C)=NC(c2ccccc2)=C(C(=O)OCc2cccc(C)c2)C1C#Cc1ccccc1 (centres undefined),Displacement,[4],< 10%
same,inhibition,[1],16%
CCO/C(O)=C1\C(C)=NC(c2ccccc2)=C(C(=O)OCc2ccc(C(=O)OCC(Cl)(Cl)Cl)cc2)C1C#Cc1ccccc1 (centres undefined),inhibition,[2],33%
same,inhibition,[1],11%
CCO/C(O)=C1\C(C)=NC(c2ccccc2)=C(C(=O)OCc2ccc(C)cc2)C1C#Cc1ccccc1 (centres undefined),Displacement,[4],< 10%
same,inhibition,[1],17%
CCO/C(O)=C1\C(C)=NC(c2ccccc2)=C(C(=O)OCc2ccccc2)C1C#Cc1ccccc1 (centres undefined),Displacement,[3],< 10%
Cc1ccc(-c2oc3ccc(Cl)cc3c(=O)c2Cl)c(OC(C)C)c1,Ki,Adenosine receptor A1,100 µM
same,Ki,Adenosine receptor A2a,> 100 µM
CCCO/C(O)=C1\C(C)=NC(c2ccccc2)=C(C(=O)OCc2ccccc2)C1C#Cc1ccccc1 (centres undefined),inhibition,[2],21%
same,inhibition,[1],16%
CCO/C(O)=C1\C(C)=NC(c2ccccc2)=C(C(=O)OCc2ccccc2C)C1C#Cc1ccccc1 (centres undefined),inhibition,[2],16%
same,inhibition,[1],13%
C=CCO/C(O)=C1\C(C)=NC(c2ccccc2)=C(C(=O)OCC)C1/C=C/c1ccc([N+](=O)[O-])cc1 (centres undefined),Displacement,[4],< 10%
same,inhibition,[1],15%
CCOC(=O)C1=C(c2ccccc2)N=C(C)/C(=C(/O)OCC)C1c1cccnc1 (centres undefined),inhibition,[1],40%
CCO/C(O)=C1\C(C)=NC(c2ccccc2)=C(C(=O)OCc2cc([N+](=O)[O-])cc([N+](=O)[O-])c2)C1C#Cc1ccccc1 (centres undefined),inhibition,[2],20%
same,inhibition,[1],40%
CCOC(=O)C1=C(c2ccccc2)N=C(C)/C(=C(/O)OCC)C1c1cccs1 (centres undefined),inhibition,[1],36%
CCOC(=O)C1=C(c2ccccc2)N=C(C)/C(=C(/O)OC(C)(C)C)C1C#Cc1ccccc1 (centres undefined),inhibition,[1],20%
CCO/C(O)=C1\C(CC)=NC(c2ccccc2)=C(C(=O)OCc2ccccc2)C1C#Cc1ccccc1 (centres undefined),inhibition,[2],25%
same,Displacement,[3],< 10%
CCOC(=O)C1=C(c2ccccc2)N=C(C)/C(=C(/O)OCC)C1c1ccccc1 (centres undefined),Displacement,[3],< 10%
CCO/C(O)=C1\C(C)=NC(c2ccccc2)=C(C(=O)SCC)C1C#Cc1ccccc1 (centres undefined),inhibition,[1],17%
CCO/C(O)=C1\C(C)=NC(c2ccccc2)=C(C(=O)OCc2cc(C(F)(F)F)cc(C(F)(F)F)c2)C1C#Cc1ccccc1 (centres undefined),Displacement,[4],< 10%
same,inhibition,[1],29%
CCOC(=O)C1=C(c2ccccc2)N=C(C)/C(=C(/O)SCC)C1C#Cc1ccccc1 (centres undefined),Ki,Adenosine receptor A2a,5.15 µM
CCO/C(O)=C1\C(C)=NC(c2ccccc2)=C(C(=O)OCc2cccc([N+](=O)[O-])c2)C1C#Cc1ccccc1 (centres undefined),inhibition,[2],28.2%
same,Displacement,[3],< 10%
CCNC(=O)C1=C(c2ccccc2)N(COCC)C(C)=C(C(=O)OCC)C1C#Cc1ccccc1 (centres undefined),inhibition,[1],35%
CCNC(=O)C1=C(c2ccccc2)N=C(C)/C(=C(/O)OCC)C1C#Cc1ccccc1 (centres undefined),inhibition,[1],47%
